The values below come from ChEMBL document CHEMBL1806486, “Discovery and evaluation of 3-phenyl-1H-5-pyrazolylamine-based derivatives as potent, selective and efficacious inhibitors of FMS-like tyrosine kinase-3 (FLT3)” (Bioorg Med Chem, 2011).

Activity calls are given as the source filed them. No cut-off for these calls is given here. Bounds are passed on as bounds.

For data set [1], the target named is Vascular endothelial growth factor receptor 2 (Homo sapiens, UniProt P35968). The experiment in a line: Inhibition of recombinant GST-tagged VEGFR2 expressed in Sf9 insect cells after 120 mins by Kinase-Glo assay. Format: cell-based. In general terms: Kinase-Glo measures the ATP left after a reaction by luminescence.
Data set [2] deals with Vascular endothelial growth factor receptor 1 (Homo sapiens, UniProt P17948). The experiment in a line: Inhibition of recombinant GST-tagged VEGFR1 expressed in Sf9 insect cells after 120 mins by Kinase-Glo assay. In outline: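 GST-VEGFR1 (R781–I1338) or GST-VEGFR2 (V789–V1356) kinase domain, 50–100 ng, from Sf9 cells. Read-out was Kinase-Glo Plus luminescence.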
In data set [3] the test system is MOLM-13. The experiment in a line: Antiproliferation activity against human MOLM13 cells expressing FLT3 mutation assessed as cell viability after 72 hrs by MTS method. The following applies: MOLM-13, 72 h. Type of data set: functional. (Tetrazolium assays rely on reduction of a dye to a coloured formazan, in cell work by metabolically active cells.)
For data set [4], the target named is T1, Receptor-type tyrosine-protein kinase FLT3 (Homo sapiens, UniProt P36888).
T1 sequence (P36888 whole entry): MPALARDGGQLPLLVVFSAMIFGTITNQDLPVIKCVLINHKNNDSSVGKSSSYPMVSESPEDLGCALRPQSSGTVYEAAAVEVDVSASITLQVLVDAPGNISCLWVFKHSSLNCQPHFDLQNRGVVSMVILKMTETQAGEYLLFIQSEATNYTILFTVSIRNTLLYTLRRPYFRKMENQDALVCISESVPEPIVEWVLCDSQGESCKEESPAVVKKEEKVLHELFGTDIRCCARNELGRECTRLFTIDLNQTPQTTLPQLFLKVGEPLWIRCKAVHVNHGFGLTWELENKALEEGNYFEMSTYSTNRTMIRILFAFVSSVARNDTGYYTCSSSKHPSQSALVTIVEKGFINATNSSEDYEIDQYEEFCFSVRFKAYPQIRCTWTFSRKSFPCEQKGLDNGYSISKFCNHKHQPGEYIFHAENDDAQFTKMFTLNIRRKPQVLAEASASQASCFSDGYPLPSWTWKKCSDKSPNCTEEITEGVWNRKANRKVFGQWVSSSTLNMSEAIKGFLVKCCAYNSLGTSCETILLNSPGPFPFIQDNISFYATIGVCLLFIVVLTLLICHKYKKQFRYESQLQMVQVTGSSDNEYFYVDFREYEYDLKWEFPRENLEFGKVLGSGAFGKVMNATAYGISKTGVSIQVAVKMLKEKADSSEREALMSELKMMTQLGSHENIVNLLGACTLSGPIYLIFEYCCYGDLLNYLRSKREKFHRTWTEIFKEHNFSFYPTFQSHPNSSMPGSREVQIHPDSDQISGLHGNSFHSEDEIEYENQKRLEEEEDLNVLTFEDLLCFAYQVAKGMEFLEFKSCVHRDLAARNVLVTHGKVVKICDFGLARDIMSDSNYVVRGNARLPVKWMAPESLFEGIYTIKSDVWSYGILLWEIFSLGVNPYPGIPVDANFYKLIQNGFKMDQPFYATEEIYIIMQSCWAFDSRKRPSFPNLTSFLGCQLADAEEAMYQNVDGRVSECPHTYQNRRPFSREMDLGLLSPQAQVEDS
The experiment in a line: Inhibition of GST-tagged FLT3 expressing wild type kinase domain expressed in Sf9 insect cells after 4 hrs by Kinase-Glo assay.

Data set [5] deals with High affinity nerve growth factor receptor (Homo sapiens) (UniProt P04629). The experiment in a line: Inhibition of TRKA at 0.1 uM.
In data set [6] the target is Proto-oncogene tyrosine-protein kinase receptor Ret (Homo sapiens) (UniProt P07949). The experiment in a line: Inhibition of RET at 0.1 uM.
Data set [7] addresses Proto-oncogene tyrosine-protein kinase Src (Homo sapiens) (UniProt P12931). Nature of the data set: Inhibition of SRC at 0.1 uM.
Data set [8] deals with Vascular endothelial growth factor receptor 3 (Homo sapiens) (UniProt P35916). The experiment in a line: Inhibition of VEGFR3 at 0.1 uM.
Data set [9] addresses Mast/stem cell growth factor receptor Kit (Homo sapiens) (UniProt P10721). The experiment in a line: Inhibition of c-Kit at 0.1 uM.
For data set [10], the target named is Platelet-derived growth factor receptor alpha (Homo sapiens) (UniProt P16234). The experiment in a line: Inhibition of PDGFR alpha at 0.1 uM.
Data set [11] concerns the target Platelet-derived growth factor receptor beta (Homo sapiens) (UniProt P09619). Nature of the data set: Inhibition of PDGFR beta at 0.1 uM.
The target of data set [12] is Macrophage colony-stimulating factor 1 receptor (Homo sapiens) (UniProt P07333). The experiment in a line: Inhibition of CSF1R at 0.1 uM.
Data set [13] can be described thus: Antiproliferation activity against human RS4:11 cells expressing wild type FLT3 after 72 hrs by MTS method. Type of data set: functional. The following applies: RS4-11, 72 h.
Data set [14] concerns K562. The experiment in a line: Antiproliferation activity against human K562 cells expressing wild type BCR/ABL after 72 hrs by MTS method. Format: functional. The following applies: K562, 72 h.
Data set [15] concerns U-937. The experiment in a line: Antiproliferation activity against human FLT3 gene-deficient U937 cells after 72 hrs by MTS method. The following applies: U-937, 72 h. Format: functional.
Data set [16] relates to MOLT-4. Nature of the data set: Antiproliferation activity against human MOLT4 after 72 hrs by MTS method. Format: functional. The following applies: MOLT-4, 72 h.
In data set [17] the test system is MV4-11. Nature of the data set: Antitumor activity against human MV4-11 cells xenografted in athymic nu/nu nude mouse assessed as inhibition of tumor growth at 50 mg/kg, iv qd for 1 to 5 and 8 to 12 days. Type of data set: functional, organism-based. More on the design: dose 50 mg/kg. In outline: (§1)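 Nude nu/nu mice (9 weeks old) received 1 × 10^6 MV4;11 cells s.c. in the left flank. Treatment began at a mean tumor volume of about 500 mm3, with n = 8 per group. Dosing was iv once daily at 10, 25 or 50 mg/kg on days 1–5 and 8–12, in DMSO/Cremophor/saline vehicle, with vehicle controls. Tumor volume was measured by caliper as (width × length²)/2.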
(A xenograft is tissue or cells of one species grown in another, often human tumour cells in immunodeficient mice.)

Data set [18] in a line: AUC (0 to infinity) in Sprague-Dawley rat at 5 mg/kg, iv and 20 mg/kg, po. Format: ADME, organism-based. To be noted: plasma.
Data set [19] is described as follows: Volume of distribution at steady state in Sprague-Dawley rat at 5 mg/kg, iv and 20 mg/kg, po. To be noted: in vivo, read-out: Vdss. Format: ADME, organism-based.
For data set [20], the system named is MV4-11. Nature of the data set: Antitumor activity against human MV4-11 cells xenografted in athymic nu/nu nude mouse assessed as inhibition of tumor growth at 50 mg/kg, iv qd for 1 to 5 and 8 to 12 days measured after completion of treatment. Format: functional, organism-based. More on the design: dose 50 mg/kg. In outline: as §1
In data set [21] the test system is MV4-11. Nature of the data set: Antitumor activity against human MV4-11 cells xenografted in athymic nu/nu nude mouse assessed as tumor regrowth at 50 mg/kg, iv qd for 1 to 5 and 8 to 12 days measured after 20 days. More on the design: dose 50 mg/kg. Format: functional, organism-based. In outline:
as §1

Data set [22] relates to Mus musculus. Nature of the data set: Toxicity in athymic nu/nu nude mouse harboring xenografted huma MOLM13 cells assessed as reduction of body weight at 50 mg/kg, iv for continuous 5 days. Format: organism-based, MOLM-13. Also on record: dose 50 mg/kg, route intravenous; scale not given: the % may be the effect or the level left. To be noted: in vivo, 120 h.
Data set [23] relates to Mus musculus. Nature of the data set: Toxicity in athymic nu/nu nude mouse harboring xenografted human MV4:11 cells assessed as reduction of body weight at 50 mg/kg, iv for continuous 5 days. To be noted: in vivo, 120 h. More on the design: dose 50 mg/kg, route intravenous; scale not given: the % may be the effect or the level left. Type of data set: organism-based.
Data set [24] relates to Mus musculus. The experiment in a line: Toxicity in normal mouse assessed as reduction of body weight at 50 mg/kg, iv for continuous 5 days. To be noted: in vivo, 120 h.

Usually IC50 stands for the concentration that inhibits the measured activity by half. In general, GI50 refers to the concentration giving 50% growth inhibition. As a reminder, the inhibition is the percentage by which the read-out fell short of the control. The term AUC(0-inf) denotes the area under the concentration-time curve extrapolated to infinity.

Chain of Vascular endothelial growth factor receptor 2 (P35968 whole entry, the tested form may be a part): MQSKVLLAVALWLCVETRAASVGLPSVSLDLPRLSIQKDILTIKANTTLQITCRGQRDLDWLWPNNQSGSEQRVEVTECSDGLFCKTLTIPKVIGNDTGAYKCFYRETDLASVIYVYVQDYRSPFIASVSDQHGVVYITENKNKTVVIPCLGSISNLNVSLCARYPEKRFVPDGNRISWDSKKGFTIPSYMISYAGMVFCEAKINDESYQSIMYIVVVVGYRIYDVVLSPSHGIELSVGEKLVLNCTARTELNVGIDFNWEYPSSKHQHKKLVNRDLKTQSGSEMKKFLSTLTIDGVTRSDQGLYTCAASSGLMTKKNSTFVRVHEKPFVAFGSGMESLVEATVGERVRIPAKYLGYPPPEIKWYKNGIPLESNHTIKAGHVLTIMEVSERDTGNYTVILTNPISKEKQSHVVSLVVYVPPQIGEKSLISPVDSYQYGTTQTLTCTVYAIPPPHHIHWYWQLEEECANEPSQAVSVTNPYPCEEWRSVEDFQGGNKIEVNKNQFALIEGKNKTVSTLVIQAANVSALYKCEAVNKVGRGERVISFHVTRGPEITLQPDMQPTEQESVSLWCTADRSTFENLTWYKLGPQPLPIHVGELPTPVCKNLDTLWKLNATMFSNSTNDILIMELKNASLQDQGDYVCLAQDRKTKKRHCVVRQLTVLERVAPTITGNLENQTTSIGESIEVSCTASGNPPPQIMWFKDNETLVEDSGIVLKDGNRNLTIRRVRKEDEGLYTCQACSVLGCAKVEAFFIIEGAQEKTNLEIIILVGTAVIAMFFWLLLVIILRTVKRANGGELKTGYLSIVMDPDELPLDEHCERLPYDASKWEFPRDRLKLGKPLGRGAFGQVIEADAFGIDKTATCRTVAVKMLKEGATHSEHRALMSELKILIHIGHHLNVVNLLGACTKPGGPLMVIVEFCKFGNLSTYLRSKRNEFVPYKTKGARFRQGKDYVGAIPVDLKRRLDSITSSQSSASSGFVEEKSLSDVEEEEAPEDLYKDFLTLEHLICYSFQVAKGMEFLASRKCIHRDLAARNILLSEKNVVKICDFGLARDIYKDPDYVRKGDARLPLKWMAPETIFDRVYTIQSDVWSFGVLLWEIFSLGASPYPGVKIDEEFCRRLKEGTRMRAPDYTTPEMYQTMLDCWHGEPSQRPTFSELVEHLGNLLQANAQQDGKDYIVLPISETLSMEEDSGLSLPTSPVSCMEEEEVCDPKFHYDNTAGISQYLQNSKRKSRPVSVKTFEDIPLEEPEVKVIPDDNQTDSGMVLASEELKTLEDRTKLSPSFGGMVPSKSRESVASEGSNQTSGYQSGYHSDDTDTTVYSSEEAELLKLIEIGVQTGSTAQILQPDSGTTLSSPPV
Chain of Macrophage colony-stimulating factor 1 receptor (Homo sapiens) (P07333 whole entry): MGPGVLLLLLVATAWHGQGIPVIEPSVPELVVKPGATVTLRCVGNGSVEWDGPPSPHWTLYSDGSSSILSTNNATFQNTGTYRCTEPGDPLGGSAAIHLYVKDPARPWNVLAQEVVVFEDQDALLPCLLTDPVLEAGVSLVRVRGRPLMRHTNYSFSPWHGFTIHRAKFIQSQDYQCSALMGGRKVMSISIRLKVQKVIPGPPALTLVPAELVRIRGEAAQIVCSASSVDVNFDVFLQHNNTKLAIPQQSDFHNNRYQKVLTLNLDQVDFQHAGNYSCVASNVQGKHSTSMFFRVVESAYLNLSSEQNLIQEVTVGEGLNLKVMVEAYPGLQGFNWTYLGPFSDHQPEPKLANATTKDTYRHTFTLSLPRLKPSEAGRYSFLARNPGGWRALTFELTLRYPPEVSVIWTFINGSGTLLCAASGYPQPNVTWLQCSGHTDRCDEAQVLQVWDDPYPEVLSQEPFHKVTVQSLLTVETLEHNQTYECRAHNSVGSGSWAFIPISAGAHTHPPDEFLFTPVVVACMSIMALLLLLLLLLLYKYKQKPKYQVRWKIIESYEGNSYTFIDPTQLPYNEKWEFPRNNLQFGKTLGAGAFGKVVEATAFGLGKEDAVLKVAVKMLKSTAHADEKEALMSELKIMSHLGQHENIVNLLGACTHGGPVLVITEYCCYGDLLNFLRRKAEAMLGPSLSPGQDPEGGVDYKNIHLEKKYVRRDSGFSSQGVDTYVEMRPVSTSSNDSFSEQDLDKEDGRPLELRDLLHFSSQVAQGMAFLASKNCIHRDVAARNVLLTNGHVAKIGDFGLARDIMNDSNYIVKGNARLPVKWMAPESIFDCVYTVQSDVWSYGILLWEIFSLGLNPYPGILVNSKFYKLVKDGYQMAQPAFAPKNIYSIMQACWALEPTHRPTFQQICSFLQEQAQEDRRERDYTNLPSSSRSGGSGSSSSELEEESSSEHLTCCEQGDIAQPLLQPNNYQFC
Chain of Mast/stem cell growth factor receptor Kit (Homo sapiens) (P10721 whole entry): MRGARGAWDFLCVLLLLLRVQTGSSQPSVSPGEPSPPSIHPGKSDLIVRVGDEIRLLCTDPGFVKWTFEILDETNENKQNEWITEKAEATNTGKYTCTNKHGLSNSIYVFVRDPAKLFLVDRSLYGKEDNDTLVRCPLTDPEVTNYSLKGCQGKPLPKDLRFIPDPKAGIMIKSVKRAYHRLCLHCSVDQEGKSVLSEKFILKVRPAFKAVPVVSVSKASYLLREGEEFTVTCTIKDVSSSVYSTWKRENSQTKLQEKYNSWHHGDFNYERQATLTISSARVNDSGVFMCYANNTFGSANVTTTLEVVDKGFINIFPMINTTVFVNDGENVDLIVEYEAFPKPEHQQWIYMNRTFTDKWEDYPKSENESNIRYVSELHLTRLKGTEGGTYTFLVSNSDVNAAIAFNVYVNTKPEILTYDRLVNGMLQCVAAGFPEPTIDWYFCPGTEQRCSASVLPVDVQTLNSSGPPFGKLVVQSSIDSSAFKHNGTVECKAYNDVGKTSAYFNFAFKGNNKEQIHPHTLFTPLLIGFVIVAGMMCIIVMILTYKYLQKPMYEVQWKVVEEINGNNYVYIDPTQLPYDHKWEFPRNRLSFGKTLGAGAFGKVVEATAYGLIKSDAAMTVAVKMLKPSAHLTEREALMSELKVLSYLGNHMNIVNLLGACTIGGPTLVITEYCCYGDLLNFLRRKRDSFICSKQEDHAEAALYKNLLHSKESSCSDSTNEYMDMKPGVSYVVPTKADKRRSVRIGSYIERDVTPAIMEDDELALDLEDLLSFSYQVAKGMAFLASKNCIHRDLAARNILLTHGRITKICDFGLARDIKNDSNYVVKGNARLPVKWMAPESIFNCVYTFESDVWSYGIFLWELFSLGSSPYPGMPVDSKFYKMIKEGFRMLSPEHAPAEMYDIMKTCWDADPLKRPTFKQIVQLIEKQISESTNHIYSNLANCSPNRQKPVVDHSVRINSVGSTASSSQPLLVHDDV
Chain of High affinity nerve growth factor receptor (Homo sapiens) (P04629 33-796 limits assumed): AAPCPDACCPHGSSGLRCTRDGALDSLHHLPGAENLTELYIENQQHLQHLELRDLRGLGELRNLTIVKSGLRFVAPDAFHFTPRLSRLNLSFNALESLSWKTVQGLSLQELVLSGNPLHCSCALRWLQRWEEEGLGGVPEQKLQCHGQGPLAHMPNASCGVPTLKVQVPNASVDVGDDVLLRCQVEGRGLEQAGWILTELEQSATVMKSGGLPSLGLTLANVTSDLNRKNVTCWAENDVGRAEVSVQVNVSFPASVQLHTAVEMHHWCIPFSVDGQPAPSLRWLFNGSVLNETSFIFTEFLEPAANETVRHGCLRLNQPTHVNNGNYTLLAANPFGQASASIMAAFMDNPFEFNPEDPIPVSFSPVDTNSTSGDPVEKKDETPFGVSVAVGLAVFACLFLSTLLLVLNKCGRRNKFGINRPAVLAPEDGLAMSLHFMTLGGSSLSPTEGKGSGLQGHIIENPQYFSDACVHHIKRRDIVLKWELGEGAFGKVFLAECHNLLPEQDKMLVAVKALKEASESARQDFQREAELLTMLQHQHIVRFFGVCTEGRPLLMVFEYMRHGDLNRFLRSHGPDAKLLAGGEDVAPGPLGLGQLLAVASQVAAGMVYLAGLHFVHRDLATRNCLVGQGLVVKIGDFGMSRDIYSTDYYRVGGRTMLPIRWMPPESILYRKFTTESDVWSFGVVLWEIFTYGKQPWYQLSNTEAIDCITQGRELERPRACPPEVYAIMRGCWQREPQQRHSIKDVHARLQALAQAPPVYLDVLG
Chain of Proto-oncogene tyrosine-protein kinase Src (Homo sapiens) (P12931 2-536 limits assumed): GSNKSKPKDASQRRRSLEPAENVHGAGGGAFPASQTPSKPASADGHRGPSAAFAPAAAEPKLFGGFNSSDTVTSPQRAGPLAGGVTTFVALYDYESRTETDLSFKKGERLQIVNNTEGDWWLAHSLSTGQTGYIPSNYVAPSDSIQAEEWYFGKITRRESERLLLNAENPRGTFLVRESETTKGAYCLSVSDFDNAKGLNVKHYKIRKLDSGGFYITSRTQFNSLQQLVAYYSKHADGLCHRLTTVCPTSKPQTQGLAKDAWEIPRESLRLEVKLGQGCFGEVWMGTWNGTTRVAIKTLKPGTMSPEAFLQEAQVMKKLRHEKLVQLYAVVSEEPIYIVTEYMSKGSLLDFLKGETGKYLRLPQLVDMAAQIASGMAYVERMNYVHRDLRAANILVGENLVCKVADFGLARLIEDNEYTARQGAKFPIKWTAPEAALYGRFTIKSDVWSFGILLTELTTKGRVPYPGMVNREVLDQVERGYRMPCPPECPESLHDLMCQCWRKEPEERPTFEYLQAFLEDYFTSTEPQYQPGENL

Take `Cc1nc(Nc2cc(-c3cccc(NS(=O)(=O)c4ccccc4)c3)n[nH]2)cc(N2CCN(C)CC2)n1`: the IC50 in data set [1] was 290 nM; in data set [2], 310 nM; in [4], 6 nM. Further, the GI50 in [3] was 21 nM; in data set [13], 10000 nM; in data set [14], over 10000 nM; in [15], over 20000 nM; in data set [16], 7400 nM. The inhibition in data set [5] is 96%; in data set [6] it was 71%; in data set [7], 44%; in data set [8], 31%; in [9], 27%; in data set [10], 24%. In addition, the results for the inhibition in data set [11] and in data set [12] were 18% and 16%, respectively. Also, the result in data set [17] and in data set [20] was Active. This compound showed an AUC(0-inf) in [18] of 1400 ng·h/mL. For the same compound, the Vd in data set [19] was determined as 6.6 L/kg. Also, in [21], the outcome was inactive. For the same compound, the figures for the Activity in [22], in data set [23] and in [24] were under 3%, under 3% and “Non-toxic”, respectively.
